hIAP activ: human IAP activation; P09923; activation factor at 10 µM; AID 2524; purified human IAP, CDP-Star luminescence, 30 min; stronger effect = higher value; 1 = vehicle-only enzyme, 0 = enzyme-free background; 330,000 tested, 0.16% active;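 active = activation factor of the enzyme at least 2-fold when tested at 20 µM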
Target sequence (P09923 whole entry, looked up): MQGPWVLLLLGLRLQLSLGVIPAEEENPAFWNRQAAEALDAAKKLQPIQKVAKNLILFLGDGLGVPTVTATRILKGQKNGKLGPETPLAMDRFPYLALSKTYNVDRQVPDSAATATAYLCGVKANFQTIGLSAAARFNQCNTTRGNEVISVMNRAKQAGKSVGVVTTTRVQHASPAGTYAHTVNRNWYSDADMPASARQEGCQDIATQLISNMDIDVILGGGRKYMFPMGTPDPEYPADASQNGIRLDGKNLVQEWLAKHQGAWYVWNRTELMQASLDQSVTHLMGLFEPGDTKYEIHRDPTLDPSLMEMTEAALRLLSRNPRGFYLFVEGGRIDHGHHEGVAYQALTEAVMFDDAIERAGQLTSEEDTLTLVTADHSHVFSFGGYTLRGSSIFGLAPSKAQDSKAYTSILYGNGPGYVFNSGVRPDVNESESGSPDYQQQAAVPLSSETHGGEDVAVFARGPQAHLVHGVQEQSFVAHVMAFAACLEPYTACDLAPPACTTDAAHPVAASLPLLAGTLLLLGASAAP
hIAP inh: human IAP inhibition; purified IAP, CDP-Star luminescence, 30 min; inhibition, % at 10 µM; 330,000 tested, 0.12% active; AID 2544;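 active = inhibition reaching a set limit with compound at 10 µM in the primary screen, cut at about 35% in these data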;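 note: plate controls were DMSO wells with enzyme for no effect and no-enzyme buffer wells for full effect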
bIAP act: increases bovine intestinal alkaline phosphatase activity | purified bovine IAP, CDP-star luminescence, 30 min; stronger effect = higher value; fold of DMSO-control signal, blank-subtracted | activation factor at 20 µM | 200,000 tested, 0.17% active;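 active = activation factor of 2 or more at 20 µM, a signal rise over negative controls twice the positive control's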
mIAP block: mouse IAP inhibition; purified mouse IAP, CDP-Star luminescence, 30 min; inhibition, % at 10 µM; 330,000 tested, 0.2% active;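 active = inhibition of at least 40% at 10 µM in the primary screen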;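 note: plate controls were DMSO with enzyme for no effect and no enzyme wells for full effect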
bIAP inhibitor: intestinal alkaline phosphatase (bovine) inhibition; purified bovine IAP, CDP-star luminescence, 30 min; inhibition, % at 20 µM; 190,000 tested, under 10 active; AID 1019;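 active = over 50% inhibition of intestinal alkaline phosphatase at 20 µM in the single-dose screen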
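test system = bovine IAP enzyme | medium = DEA buffer 100 mM, pH 9.8, with MgCl2 1.0 mM, ZnCl2 0.02 mM | detection = luminescence | dosing = single compound dose of 20 µM, 2% DMSO final | incubation = 30 min reaction at room temperature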
mIAP activ: mouse IAP activation | muIAP, CDP-Star luminescence, 30 min; stronger effect = higher value; 1 = vehicle-only enzyme signal, 0 = enzyme-free wells | 330,000 tested, 0.24% active | activation factor at 10 µM | AID 2805;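 active = activation factor of at least 2 at 20 µM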
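also added = chemiluminescent substrate CDP-Star | test system = mouse IAP enzyme | signal = chemiluminescence readout | compound = DMSO-dissolved test compounds | incubation = 30 min at room temperature | benchmarks = DMSO wells, no-enzyme wells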
mIAP inh conf: mouse IAP inhibition confirmation; shares compounds with mIAP block; purified mouse IAP, CDP-Star luminescence, 30 min; inhibition, % at 10 µM; 11,000 tested, 4.7% active;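 active = inhibition of at least 40% at 10 µM in either of the two replicates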;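 note: plate controls were DMSO wells with enzyme for no effect and buffer wells lacking enzyme for full effect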
Starred values were filed as active, the others as inactive; i = inactive; / = no result shown. Only some compounds are listed: those with a hit (about 0.79% of all), similar ones and a draw of the others.

SMILES	hIAP activ	hIAP inh	bIAP act	mIAP block	bIAP inhibitor	mIAP activ	mIAP inh conf
CC(=O)c1ccc2c(c1)C1C=CCC1C(C(=O)O)N2 (configuration not stated)	0.878	12.2	1.1	47.3*	-6.8	0.527	58.6*
O=C(NCCCc1ccccc1)C1CC1	1.13	-13.4	/	-6.7	/	1.07	/
Cc1cc(NC(=O)Nc2cccc(Cl)c2)n(-c2ccccc2)n1	1.86	-86.3	/	-204.0	/	3.04*	-97.1
O=C(O)COc1ccc(/C=C/c2nc(-c3ccccc3O)n[nH]2)cc1	0.967	3.3	/	51.5*	/	0.485	62.2*
CCCCNC(=S)Nc1ccc(Cl)cc1	0.897	10.3	0.9	-19.6	6.5	1.2	/
CCOC(=O)CSC1=Nc2ccccc2C2=NC(CC(=O)NCc3ccc4c(c3)OCO4)C(=O)N12 (configuration not stated)	0.799	20.1	1	44.2*	-1.9	0.558	58.9*
COc1ccc(OC)c(CNC(=O)CCC(=O)N2Cc3cccc(OC)c3Oc3ncccc32)c1	1.27	-26.6	/	0.4	/	0.996	/
O=C1c2cc(O)c(O)cc2S(=O)(=O)C1c1ccccc1 (configuration not stated)	0.939	6.1	/	50.6*	/	0.494	61.6*
N=C1S/C(=C\c2ccco2)C(=O)N1c1nccs1	1.15	-14.6	1.1	60.0*	-10.2	0.4	65.4*
C#CCOCCOCCOCCNc1nc(N2CCN(C(=O)CCCCCCCCCCNC(=O)[C@H](CCCN=C(N)N)n3cc(C[C@@H](C)CC)nn3)CC2)nc(N2CCN(C(=O)CCCCCCCCCCNC(=O)[C@@H]([C@H](C)CC)n3cc(CCCCCN)nn3)CC2)n1	1.5	-50.0	/	-463.1	/	5.63*	i
Cc1nc(NC(=O)c2ccccc2)sc1-c1csc(NCc2ccco2)n1	0.74	26.0	0.9	44.3*	9.8	0.557	56.2*
COC(=O)c1cn(Cc2ccccn2)c(=O)c2ccccc12	0.946	5.4	1.1	1.3	-8.9	0.987	/
Cc1ccc(C)c(NC(=S)NCc2ccccc2)c1	0.921	7.9	/	1.0	/	0.99	/
O=C(NNC(=O)c1cc2ccccc2cc1O)Nc1ccc(Br)cc1	1.14	-13.5	/	10.6	/	0.894	/
CCN1C(=O)/C(=C2\SC(=S)N(NC(=O)c3cccnc3)C2=O)c2ccccc21	1.18	-17.8	/	48.6*	/	0.514	64.1*
O=C(NCc1cccnc1)Nc1cccc(C(F)(F)F)c1	1.2	-19.8	/	-8.4	/	1.08	/
C[C@H](CO)N1C[C@H](C)[C@@H](CN(C)S(=O)(=O)c2cccs2)Oc2ccc(NC(=O)NC3CCCCC3)cc2C1=O	0.984	1.6	/	-263.6	/	3.64*	-160.2
CCc1ccc(NC(=O)C2CCCN(S(=O)(=O)c3ccc4c(c3)CC(C)N4C(C)=O)C2)cc1 (configuration not stated)	1.14	-13.8	/	-32.2	/	1.32	/
O=C(NC[C@@H]1CC[C@@H](Cc2ccc(-c3ccccc3)cc2)O1)Nc1ccc(Br)cc1	/	/	/	-324.9	/	4.25*	-309.5
COc1ccc(NC(=O)Nc2ccc([N+](=O)[O-])cc2)cn1	0.906	9.4	/	6.0	/	0.94	/
COC(=O)c1ccccc1NCc1cc(=O)oc2cc(O)c(O)cc12	0.74	26.0	/	43.7*	/	0.563	44.4*
Cc1ccc2nc(C3CCCCC3)[nH]c2c1	0.906	9.4	/	4.0	/	0.96	/
Nc1cccc2cnccc12	1.13	-12.6	1	4.3	-0.1	0.957	/
COc1cccc(NC(=O)NCCCCc2ccccc2)c1	1.1	-9.6	/	-127.1	/	2.27*	-116.1
CN(CCc1ccccc1)C(=O)c1cccc(NC(=O)Cc2cccc([N+](=O)[O-])c2)c1	0.79	21.0	/	10.2	/	0.898	/
O=C(NN1C(=O)/C(=C/C=C/c2ccco2)SC1=S)c1ccncc1	0.935	6.5	/	77.3*	/	0.227	76.6*
NS(=O)(=O)c1ccc(NC(=S)NC(=O)/C=C/c2ccco2)cc1	0.961	3.9	0.9	90.8*	8.8	0.092	77.3*
O=C(CCCN1C(=O)/C(=C/c2ccco2)SC1=S)Nc1cccc(C(=O)O)c1	0.943	5.7	/	63.8*	/	0.362	71.3*
COc1c(Cl)cc(C(=O)NN)cc1Cl	1.15	-15.1	0.9	-1.0	6.6	1.01	/
